Data from paper PMC10339703 (Clinical and Translational Science, 2023).

What was measured:
[1] = In vitro Caco-2 permeability; type: in vitro ADME; settings: human
Pro‐C3 = test: Serum PD biomarker Pro-C3; type: in vivo, human; settings: MAD; statistically significant after a single dose but not after multiple doses
Summary of the method: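 Oral tablets b.i.d. for 14 days (morning only day 14), 25–200 mg, in healthy adults randomized 6:2 versus placebo. Morning doses followed ≥10 h fasting; other doses came ≥1 h after a meal. Serum drawn predose and 2, 4, 6, 12 h after day 1 morning dose, day 2/7 predose, and predose to 72 h after day 14 dose. Pro-C3 measured by validated ELISA; AUEC0‑12h computed.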

[2] = Plasma and urine pharmacokinetics, part I SAD study; type: in vivo, human; settings: for CL/F / Fe0‐72h (fraction excreted in urine): geometric mean (geometric CV%)
Summary of the method: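 Healthy adults randomized 6:2 to oral test compound or placebo (n = 8/cohort), fasted ≥10 h, no food ≥4 h postdose. Solution given as 150 mL in diluted Ora-Sweet plus 90 mL water rinse. Plasma sampled predose to 72 h. UHPLC-MS/MS with deuterated internal standard; plasma 2.5–1000 μg/L (LLOQ 2.5), urine 2–800 μg/L (LLOQ 2.0). Noncompartmental analysis; power-model ln-regression of Cmax/AUC on dose, slope with 90% CI.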

monkeys = test: Multiple-dose toxicity study up to 28 days in monkeys; type: in vivo
[3] = Metabolite profile in liver microsomes; type: in vitro ADME

Compound: O[C@H]1CCCN[C@@H]1CCCn1cnc2c(Cl)c(Cl)ccc21 [Bersiporocin]
- Papp [1]: 7.67 ± 1.06 ×10⁻⁶ cm/s
- mean AUEC0‐12h for serum Pro‐C3 compared to the placebo‐treated group (Pro‐C3): lower
- CL/F ([2]; SAD single 100 mg capsule): 156.48 (58.10) L/h
- Fe0‐72h (fraction excreted in urine) ([2]; SAD single 100 mg capsule): 10.01 (45.08) %
- CL/F ([2]; SAD single 100 mg solution): 340.72 (48.72) L/h
- Fe0‐72h (fraction excreted in urine) ([2]; SAD single 100 mg solution): 7.59 (32.47) %
- CL/F ([2]; SAD single 300 mg capsule): 196.59 (47.06) L/h
- Fe0‐72h (fraction excreted in urine) ([2]; SAD single 300 mg capsule): 7.42 (43.31) %
- CL/F ([2]; SAD single 500 mg tablet): 213.75 (53.27) L/h
- Fe0‐72h (fraction excreted in urine) ([2]; SAD single 500 mg tablet): 42.18 (180.78) %
- CL/F ([2]; SAD single 600 mg capsule): 312.07 (222.08) L/h
- Fe0‐72h (fraction excreted in urine) ([2]; SAD single 600 mg capsule): 3.09 (341.55) %
- half-life ([2]; human, plasma, oral, t 1/2, range, SAD, enteric coated capsule): 6.91 to 9.9 h
- dose dependence of plasma concentration ([2]; single dose of enteric coated capsule): dose‐proportional manner
- role of renal elimination ([2]; urine PK data from SAD or MAD): renal elimination was not the major clearance pathway
- maximum recommended starting dose for a 60 kg adult (monkeys; calculated from NOAEL in monkeys, safety factor = 10): 154.8 mg
- clinical observation in toxicity study (monkeys; monkeys, concluded not to be an adverse event, transient): vomiting was observed
- number of metabolites identified [3]: 21
